Screening results deposited in PubChem BioAssay by several laboratories.
Measles CPE: protection of cells from measles virus; protection (pct of control), % at 4 µM; Measles virus-infected cells, CPE protection, absorbance; hit rate 1.5% among 140,000; in the data active means protection mostly above about 24%, no sharp cut-off; inactive means mostly below about 26%
BB579 growth dn: reduces growth of yeast BB579 in restrictive medium; S. cerevisiae BB579 growth, OD615, 48 h; inhibition, % at 10 µM; hit rate 0.51% among 140,000; AID 804;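 active means inhibition above a set limit, 3 SD over the mean compound inhibition, cut at about 44% in these data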
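Test system: S. cerevisiae DeaD strain BB579 yeast; Medium: restrictive CSMM-D medium; Compound: one dose, 10 µM compound with 0.25% DMSO; Incubation: 4 h cell preincubation, 48 h compound exposure, 30 °C humidified; Signal: OD at 615 nm; Benchmarks: amphotericin B at 10 µg/mL as positive control.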
Yeast lifespan up: extends the lifespan of yeast; inhibition of the nicotinamide effect, % at 10 µM; S. cerevisiae growth with nicotinamide, OD615; deaD strain in restrictive glucose medium; hit rate 0.68% among 130,000;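 active means inhibition above a set limit, placed 3 SD over the median of all compounds, cut at about 26% in these data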;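 further: 0% = nicotinamide-treated wells and 100% = cells grown without nicotinamide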
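Material: Modified budding yeast, DeaD strain | Medium: Restrictive glucose medium | Probe or stimulus: 1.5 mM nicotinamide | Dosing: Single dose 10 µM compound, 0.25% DMSO | Times: 48 h at 30 °C | Technique: OD615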
RAM inhibit: inhibitors of the yeast RAM network; S. cerevisiae dse1pr::URA3 reporter, 5-FOA growth OD615, 2 d; analog-sensitive cbk1-as2 kinase mutant strain; inhibition, % at 50 µM; hit rate 1.8% among 190,000;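 active means inhibition above a set limit, 3 SD over mean compound inhibition, cut at about 8.4% in these data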;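 further: 0% = DMSO-only wells with no growth and 100% = 10 µM 1-NA-PP1 full growth; inhibition rescues growth on 5-FOA so higher OD means more RAM inhibition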
sdo1 growth: sdo1-depleted yeast growth rescue; S. cerevisiae sdo1-depleted JHY4D growth rescue, OD600 30 h; hits give high values; pdr5 snq2 efflux-pump mutant strain; z-score at 10 µM; hit rate 0.21% among 140,000; AID 817;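 active means z-score above 3 at both the 24 hr and the 30 hr optical density reads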;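 further: z-score against mean and SD of all compound wells on the same plate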
* marks the source's active call; other numbers are inactive results; . = no result shown. Compounds with a hit are over-represented: about 3.8% of the library has one in this group of screens.

SMILES	Measles CPE	BB579 growth dn	Yeast lifespan up	RAM inhibit	sdo1 growth
O=C(CSc1n[nH]c(-c2cccs2)n1)NCc1ccc2c(c1)OCO2	12*	-13	-15	0	-0.07
Cn1c(CSCc2ccc(Cl)cc2)nnc1SCC(=O)Nc1nc2ccccc2s1	13	-71	-3	5	-0.62
O=C(COC(=O)C(Cc1ccccc1)NC(=O)c1ccc(Cl)cc1)c1ccc(Cl)cc1 (centres undefined)	50	-17	3	9.1*	-0.97
Cc1nn(CCc2n[nH]c(=S)n2C2CCCCC2)c(C)c1Br	5	-48	-7	4	-0.19
CC1CCCN(c2nc3ccccc3nc2C(C#N)C(=O)OC2CCCCC2)C1 (centres undefined)	33	-26	64*	2	-0.52
CCCSc1nc(C)c(-c2csc(C(C#N)=C3CCCC3)n2)cc1C#N	4	-32	-21	8.9*	-0.54
CCOc1ccc(C(C)=O)cc1COc1ccc(-n2cnnn2)cc1	18	-27	-20	8.7*	-0.37
O=C(NC1CC1)c1cc2c(F)cccc2s1	.	.	.	0	.
CCOC(=O)C1C(=O)NC(SCC(=O)Nc2nccs2)=C(C#N)C1c1ccccc1OCC (centres undefined)	3	-10	27*	1	-0.56
CCn1nnnc1SCC(=O)N1CCOCC1	28*	12	-1	0	0.1
Cc1ccc(-n2c(Cl)c(Cl)nc(Cl)c2=O)cc1	1	100*	-9	0	-1.8
Cc1ccc(NC(=O)Nc2nc(-c3ccc(C)s3)cs2)cc1	4	-17	87*	2	-0.4
N#CCCn1nc(-c2ccc(Br)cc2)cc1Nc1ccccc1NC(=O)C(F)(F)F	2	-38	2	10*	-0.58
Cc1ccc(OCc2nc(-c3ccc(Cl)cc3)n[nH]2)cc1	33*	-36	-10	6	-2
NC(=O)c1ccc(N=Cc2ccc([N+](=O)[O-])s2)cc1	8	100*	-11	-1	-1.6
COC(=O)c1sc2nc(-c3ccco3)ccc2c1N	12	5	-24	1	1.4
CCOC(=O)c1c(C)noc1CP(=O)(c1ccccc1)c1ccccc1	11	-19	-6	0	-0.24
COc1ccc(CNC(=S)Nc2cccc(C)c2)cc1	40*	-5	-17	1	0.25
COc1ccc(OC)c(Nc2nc(C3CC3)nc3c2nnn3Cc2ccccc2)c1	66*	-53	-19	8	-0.49
CCc1cccc(C)c1NC(=O)c1ccoc1C	44*	8	-14	0	0.42
C=CCNC(=S)N1CCN(c2ccc([N+](=O)[O-])cc2)CC1	24	1	-5	1	1.1
COc1ccc(CNC(=O)C2CC(c3ccccc3[N+](=O)[O-])=NO2)cc1 (centres undefined)	36*	-8	-24	0	0.14
COCCNC(=O)Cn1nc(C)c([N+](=O)[O-])c1C	.	.	.	0	.
Cc1cc(C)c(NC(=O)CSc2nc(COc3ccccc3)nc3ccccc23)c(C)c1	3	-81	-5	2	-0.23
Cc1csc(NC(=O)C(F)(F)F)n1	5	-31	12	1	0.13
SMILES	Measles CPE	BB579 growth dn	Yeast lifespan up	RAM inhibit	sdo1 growth
COc1ccc(S(=O)(=O)Nc2ccc(CC#N)cc2)cc1	38	-7	-14	0	0.58
CC(=O)c1nc(N2C(=O)CC(Cc3cccc(C)c3)C2=O)sc1C (centres undefined)	43*	-6	-16	-1	0.29
Cc1cc(C)c(C#N)c(SCc2ccccc2[N+](=O)[O-])n1	8	-31	-1	4	0
CC(=O)N1c2ccccc2Nc2ccccc21	5	-44	-5	1	1.3
CCOc1ccc(C2=NNC(c3cccs3)=Nc3ccc(OCC)cc32)cc1	6	-48	47*	1	-2.1
c1ccc2c(c1)C(=Nn1cnnc1)c1ccccc1-2	3	54*	-19	1	1.1
COc1cc(NC(=O)Cc2ccccc2)cc(OC)c1	59*	-15	-6	0	2.1
O=C(CC1NCCNC1=O)Nc1cccc([N+](=O)[O-])c1 (centres undefined)	.	.	.	1	.
COc1ccc(-c2csc(/C(C#N)=C\c3cccc([N+](=O)[O-])c3)n2)cc1	8	-45	-2	5	-0.49
COc1cccc(C(=O)CSc2nnc(CNc3nc(-c4ccccc4)cs3)n2C)c1	52*	-41	-17	5	-2
O=S(=O)(NCCn1ccc2ccccc21)c1ccccc1	11	-15	-6	1	-0.37
N#Cc1ccccc1NC(=O)c1ccc2c(Cl)c3c(nc2c1)CCCC3	3	45*	-2	1	-1.5
COc1ccc(Nc2nnc(SCC(=O)Nc3ccc4[nH]c(=O)[nH]c4c3)s2)cc1	.	.	.	10*	.
COc1ccc(-c2cc(N)n(S(=O)(=O)c3ccc(F)cc3)n2)cc1OC	4	-58	-8	6	-0.51
Cc1ccc(NC(=O)COC(=O)CCC(=O)c2cccs2)c(C)c1	.	.	.	4	.
Cc1cc(Cl)ccc1OCC(=O)NCc1ccncc1	48*	-14	-3	1	1.2
Cc1c(CCOC(=O)c2cccc([N+](=O)[O-])c2)sc[n+]1CC(=O)c1ccccc1	.	.	.	2	.
Cc1ccccc1C(=O)NNC1=NCCC1	4	-22	29*	4	1.2
Cc1ccc(-c2nnc(-c3ccccc3)o2)cc1	10	-40	.	3	-1.1
Cc1cccc(NC(=S)NCC(C)CSc2ccc(Cl)cc2)c1 (centres undefined)	.	.	.	8.9*	.
CCN(CC)S(=O)(=O)c1ccc(C(=O)NNC(=O)C2CCN(S(=O)(=O)c3ccc(Cl)cc3)CC2)cc1	7	-36	2	1	0.26
COc1ccc(S(=O)(=O)Nc2ccc(C)cc2)cc1OC	21	-12	-1	0	0.38
CCCCCCCCSc1nnc(CSc2nc3nc(C)cc(C)n3n2)o1	3	10	-23	5	-0.92
Cc1ccc(CNC(=O)Cn2c(=O)oc3ccccc32)o1	5	-40	-7	0	-0.19
COC(=O)c1c(NC(=O)Cc2cccs2)sc(C(=O)N2CCCCC2)c1C	5	-36	29*	10*	-0.46
Cc1cc(C)cc(NC(=O)CSc2nnc(-c3ccccc3Br)o2)c1	11	-31	-1	11*	-1.7
COc1ccc(C(=O)C/C(=C\C(=O)c2ccc(C)cc2)c2ccccc2)cc1	0	-23	33*	11*	-0.14
